# Results reported in ChEMBL document CHEMBL1833887, “Synthesis and evaluation of 7-substituted 4-aminoquinoline analogues for antimalarial activity” (J Med Chem, 2011).
# Columns and labels:
# [1] = Solubility of the compound at pH 7.4 after 18 hrs by UV spectroscopic analysis; format: physicochemical; conditions: buffer
# Outline: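 Kinetic solubility. A 10 mM stock is diluted 1:100 into PBS pH 7.4 and incubated 18 h at room temperature, then filtered; the filtrate is mixed 1:1 with 1-propanol. UV spectrum (250–500 nm) compared by AUC with a 1-propanol/PBS reference. Single experiment in triplicate.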
# [2] = Permeability of the compound at pH 7.4 after 30 mins by PAMPA; format: ADME; conditions: read-out: permeability
# Outline: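 PAMPA at pH 7.4. A 10 mM DMSO stock is diluted into system solution buffer; its UV spectrum serves as reference. Membrane painted with GIT lipid, acceptor chamber holds acceptor solution buffer. Sandwich stirred for 30 min, aqueous boundary layer set to 40. Donor and acceptor UV spectra read at 250–500 nm. Permeability coefficient from the AUCs of reference, donor and acceptor. Single experiment in triplicate.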
# [3] = Dissociation constant, pKa of the compound; format: physicochemical
# Plasmodium falciparum [4] = assay: Antimalarial activity against chloroquine-sensitive Plasmodium falciparum 3D7 infected in human erythrocytes assessed as reduction in parasitemia after 72 hrs by spectrophotometry; format: functional, organism-based; conditions: 3D7, 72 h
# Plasmodium falciparum [5] = assay: Antimalarial activity against chloroquine-resistant Plasmodium falciparum K1 infected in human erythrocytes assessed as reduction in parasitemia after 72 hrs by spectrophotometry; format: functional, organism-based; conditions: K1, 72 h
# Plasmodium falciparum [6] = assay: Ratio of EC50 for chloroquine-resistant Plasmodium falciparum K1 infected in human erythrocytes to EC50 for chloroquine-sensitive Plasmodium falciparum 3D7 infected in human erythrocytes; format: functional
# HepG2 = assay: Cytotoxicity against human HepG2 cells assessed as intracellular ATP level after 72 hrs by Celltiter-Glo luminescent assay; format: cell-based; conditions: HepG2, 72 h
# [7] = Ratio of EC50 for human HepG2 cells to EC50 for Plasmodium falciparum 3D7 infected in human erythrocytes
# [8] = Ratio of EC50 for human HepG2 cells to EC50 for Plasmodium falciparum K1 infected in human erythrocytes
SMILES,solubility at 18 h [1] [µM],Papp at 0.5 h [2] [×10⁻⁶ cm/s],pKa [3],EC50 (Plasmodium falciparum [4]) [nM],EC50 (Plasmodium falciparum [5]) [nM],Ratio EC50 (Plasmodium falciparum [6]),EC50 (HepG2) [nM],Ratio EC50 [7],Ratio EC50 [8]
COc1ccc(F)cc1CNCCCNc1ccnc2cc(Oc3cccc(N(C)C)c3)ccc12,14.5,317,9.28,7,31,4.7,3300,514,110
c1ccc(Oc2ccc3c(NCCCNCc4ccc5c(c4)OCO5)ccnc3c2)cc1,14.5,317,9.28,18,78,4.3,2700,149,34
COc1ccccc1Oc1ccc2c(NCCCNCc3ccco3)ccnc2c1,14.5,317,9.28,1,87,66.9,6500,5014,75
Fc1ccc(Oc2ccc3c(NCCCNCc4ccco4)ccnc3c2)cc1,14.5,317,9.28,26,96,3.6,16000,611,167
COc1ccc(F)cc1CNCCCNc1ccnc2cc(Oc3ccc(Cl)cc3)ccc12,14.5,317,9.28,31,109,3.5,4500,143,41
COc1ccc(F)cc1CNCCCNc1ccnc2cc(Oc3ccc(F)cc3)ccc12,14.5,317,9.28,297,135,0.5,6600,22,49
COc1ccc(F)cc1CNCCCNc1ccnc2cc(Oc3ccccc3)ccc12,14.5,317,9.28,162,138,0.9,1500,9,11
COc1cccc(Oc2ccc3c(NCCCNCc4ccco4)ccnc3c2)c1,14.5,317,9.28,9,153,17.4,15500,1763,102
CN(C)c1cccc(Oc2ccc3c(NCCCNCc4ccco4)ccnc3c2)c1,14.5,317,9.28,27,155,5.7,16000,588,103
COc1cccc(CNCCCNc2ccnc3cc(Oc4ccc(C(C)(C)C)cc4)ccc23)c1O,14.5,317,9.28,54,249,4.6,1500,28,6
COc1cccc(Oc2ccc3c(NCCCNCc4cc(F)ccc4OC)ccnc3c2)c1,14.5,317,9.28,2360,296,0.1,7100,3,24
Clc1ccc(Oc2ccc3c(NCCCNCc4ccc5c(c4)OCO5)ccnc3c2)cc1,14.5,317,9.28,38,320,8.4,7200,189,22
COc1ccc(Oc2ccc3c(NCCCNCc4cccc(OC)c4O)ccnc3c2)cc1,14.5,317,9.28,4,375,91.5,5500,1347,15
COc1ccccc1Oc1ccc2c(NCCCNCc3ccc4c(c3)OCO4)ccnc2c1,14.5,317,9.28,14,517,37.7,5900,427,11
COc1cccc(Oc2ccc3c(NCCCNCc4ccc5c(c4)OCO5)ccnc3c2)c1,14.5,317,9.28,12,600,50,14100,1178,24
COc1ccc(Oc2ccc3c(NCCCNCc4cc(F)ccc4OC)ccnc3c2)cc1,14.5,317,9.28,54,660,12.2,7000,129,11
Fc1ccc(Oc2ccc3c(NCCCNCc4ccc5c(c4)OCO5)ccnc3c2)cc1,14.5,317,9.28,15,667,44.5,16000,1067,24
COc1cccc(CNCCCNc2ccnc3cc(Oc4ccc(Cl)cc4)ccc23)c1O,14.5,317,9.28,11,785,70.7,5700,514,7
Clc1ccc(Oc2ccc3c(NCCCNCc4ccco4)ccnc3c2)cc1,14.5,317,9.28,40,793,19.8,7800,194,10
COc1ccc(F)cc1CNCCCNc1ccnc2cc(Oc3ccccc3OC)ccc12,14.5,317,9.28,22,960,44,6400,293,7
COc1ccc(Oc2ccc3c(NCCCNCc4ccc5c(c4)OCO5)ccnc3c2)cc1,14.5,317,9.28,46,1420,30.9,7900,172,6
COc1cccc(CNCCCNc2ccnc3cc(Oc4ccccc4)ccc23)c1O,14.5,317,9.28,15,1840,122,6800,450,4
COc1cccc(CNCCCNc2ccnc3cc(Oc4cccc(N(C)C)c4)ccc23)c1O,14.5,317,9.28,10,2040,215.1,7300,765,4
CC(C)(C)c1ccc(Oc2ccc3c(NCCCNCc4ccc5c(c4)OCO5)ccnc3c2)cc1,14.5,317,9.28,137,2450,17.9,900,7,0.4
COc1ccc(F)cc1CNCCCNc1ccnc2cc(Oc3ccc(C(C)(C)C)cc3)ccc12,14.5,317,9.28,106,2780,26.2,7200,68,3
COc1cccc(Oc2ccc3c(NCCCNCc4cccc(OC)c4O)ccnc3c2)c1,14.5,317,9.28,72,3030,42,5300,74,2
COc1cccc(CNCCCNc2ccnc3cc(Oc4ccc(F)cc4)ccc23)c1O,14.5,317,9.28,11,3130,282.2,11000,990,4
CN(C)c1cccc(Oc2ccc3c(NCCCNCc4ccc5c(c4)OCO5)ccnc3c2)c1,14.5,317,9.28,1360,3930,2.9,16000,12,4
CC(C)(C)c1ccc(Oc2ccc3c(NCCCNCc4ccco4)ccnc3c2)cc1,14.5,317,9.28,1110,4810,4.3,3100,3,1
